Results: ChEMBL document CHEMBL4261486, “2-Arylaminobenzothiazole-arylpropenone conjugates as tubulin polymerization inhibitors” (Medchemcomm, 2017)
Activity calls are given as the source filed them. No cut-off for these calls is given here.

Experiments:
[1] = test system: A549; experiment: Antiproliferative activity against human A549 cells after 48 hrs by sulforhodamine B assay; assay type: functional, cell-based; details: A549, 48 h
How it was run: (§1)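 Cells grown in DMEM with 10% FBS at 37 °C under 5% CO2. Plated cells were allowed 24 h before drug, then exposed continuously for 48 h at 0.01, 0.1, 1, 10 and 100 μM. Monolayers were fixed with cold 10% TCA for 1 h at 4 °C and stained with 0.057% SRB in 1% acetic acid for 30 min. Bound dye was read at 510 nm. IC50 is the 50% growth-inhibitory concentration, using time-zero and control readings.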

[2] = test system: HeLa; experiment: Antiproliferative activity against human HeLa cells after 48 hrs by sulforhodamine B assay; assay type: functional, cell-based; how it was run: as §1
[3] = test system: MDA-MB-231; experiment: Antiproliferative activity against human MDA-MB-231 cells after 48 hrs by sulforhodamine B assay; assay type: functional, cell-based; details: MDA-MB-231, 48 h; how it was run: as §1
[4] = test system: MIA PaCa-2; experiment: Antiproliferative activity against human MIAPaCa2 cells after 48 hrs by sulforhodamine B assay; assay type: functional, cell-based; details: MIA PaCa-2, 48 h; how it was run: as §1
[5] = test system: HeLa; experiment: Cell cycle arrest in human HeLa cells assessed as accumulation at G2/M phase at 3 uM after 24 hrs by propidium iodide staining based flow cytometry (reference value: 33.4%); assay type: functional
[6] = test system: HeLa; experiment: Upregulation of cyclin-B1 expression in human HeLa cells at 3 uM after 24 hrs by Western blot analysis; assay type: functional, cell-based
How it was run: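 HeLa cells were treated with 3 μM for 24 h, with a DMSO vehicle control. Cyclin B1 protein was detected by immunoblot with tubulin as loading control.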

[7] = test system: HeLa; experiment: Induction of cyclin-B1 mRNA expression in human HeLa cells by qRT-PCR analysis; assay type: functional, cell-based
[8] = Inhibition of bovine brain tubulin polymerization pretreated followed by GTP addition measured at 1 min interval for 1 hr by fluorescence reporter based assay; design: species or system Bos taurus
How it was run: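 Bovine brain tubulin (2 mg/mL) was pre-incubated with compound at 1, 2, 3, 4 and 5 μM. The buffer was PEM (80 mM PIPES, 0.5 mM EGTA, 2 mM MgCl2, pH 6.9) with 10 μM fluorescent reporter and 1 mM GTP at 37 °C. Fluorescence (ex 360 / em 420 nm) was read every min for 1 h. IC50 was derived from these concentrations.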

[9] = biological target: T1, Tubulin (Homo sapiens) (UniProt P68371+Q9H4B7+P0DPH7+P68366+Q13509+Q71U36+P04350+Q3ZCM7+P07437+P68363+Q9BQE3+Q6PEY2+Q13885+Q9BVA1+Q9BUF5); experiment: Inhibition of tubulin polymerization in human HeLa cells assessed as disruption of microtubule organization at 3 uM after 24 hrs by DAPI staining based confocal microscopic analysis; assay type: cell-based
How it was run: (§2)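 HeLa cells on coverslips were exposed to 3 μM for 24 h and fixed in 3.5% formaldehyde in PBS. They were permeabilized with Triton X-100/Tween-20 and blocked in 2% BSA. Primary antitubulin antibody (1:200) was applied for 4 h, then FITC anti-mouse secondary (1:500) for 1 h. Nuclei were counterstained with DAPI and imaged by confocal microscopy at 60×, with a DMSO control.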

[10] = biological target: T1, Tubulin (Homo sapiens); experiment: Inhibition of tubulin polymerization in human HeLa cells assessed as increase of tubulin in soluble fraction at 3 uM after 24 hrs by Western blot analysis; assay type: cell-based
How it was run: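 HeLa cells, 1 × 10^5 per well, were treated for 24 h (3 μM for test conjugates). The soluble fraction was extracted with warm PIPES/Triton lysis buffer for 3 min at 30 °C, and the remaining polymerized fraction was taken in Laemmli buffer. Equal volumes were run by SDS-10% PAGE and immunoblotted for α-tubulin (1:2000) with HRP secondary and ECL detection.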

[11] = test system: HeLa; experiment: Induction of apoptosis in human HeLa cells assessed as appearance of condensed nuclei at 1 uM after 24 hrs by Hoechst […] staining based fluorescence microscopic analysis; assay type: functional, cell-based
How it was run: (§3)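 HeLa cells, 5 × 10^4 per well, were allowed 24 h to adhere. They were then exposed to 1 μM for 24 h at 37 °C and fixed in 4% paraformaldehyde for 10 min at 4 °C. Staining was with Hoechst […] at 5 μg/mL for 30 min at room temperature. Nuclear morphology was scored by fluorescence microscopy (ex 350, em 460 nm).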

[12] = test system: HeLa; experiment: Induction of mitochondrial membrane potential loss in human HeLa cells assessed as collapse of the mitochondrial membrane potential at 1 uM after 24 hrs by Rh-123 staining based spectrofluorimetric method relative to control; assay type: functional
How it was run: (§4)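 HeLa cells, seeded at 5 × 10^5 cells per mL overnight, were exposed to 1 μM for 24 h. Cells were trypsinized and incubated in PBS with Rhodamine-123 (10 μg/mL) for 30 min at room temperature, then washed. Fluorescence was read on a spectrofluorometer relative to control. Data are mean ± SD of three independent experiments.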

[13] = test system: HeLa; experiment: Induction of reactive oxygen species generation in human HeLa cells at 1 uM after 24 hrs by carboxy-DCFH-DA staining based fluorescence microscopic analysis; assay type: functional, cell-based
How it was run: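 Cells were treated with 1 μM for 24 h, then loaded with carboxy-DCFH-DA (10 μM) for 30 min at room temperature in the dark. They were resuspended in PBS at 5 × 10^4 cells per mL. DCF fluorescence was read by spectrofluorometer (ex 488 / em 525 nm per methods; 485/535 nm per legend), and images were taken by fluorescence microscopy.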

[14] = biological target: T1, Tubulin (Homo sapiens); experiment: Inhibition of tubulin polymerization in human HeLa cells assessed as appearance of irregular microtubule at 3 uM after 24 hrs by DAPI staining based confocal microscopic analysis; assay type: cell-based; how it was run: as §2
[15] = biological target: T1, Tubulin (Homo sapiens); experiment: Inhibition of tubulin polymerization in human HeLa cells assessed as appearance of rounded microtubule at 3 uM after 24 hrs by DAPI staining based confocal microscopic analysis; assay type: cell-based; how it was run: as §2
[16] = test system: HeLa; experiment: Induction of mitochondrial membrane potential loss in human HeLa cells at 1 uM after 24 hrs by Rh-123 staining based spectrofluorimetric method relative to control; assay type: functional; how it was run: as §4
[17] = test system: HeLa; experiment: Induction of apoptosis in human HeLa cells assessed as appearance of condensed nuclei after 24 hrs by Hoechst […] staining based fluorescence microscopic analysis; assay type: functional, cell-based; how it was run: as §3

| IC50 [1] [nM] | IC50 [2] [nM] | IC50 [3] [nM] | IC50 [4] [nM] | IC50 [8] [nM] | inhibition [9] | inhibition [10] | inhibition [14] | inhibition [15] | Compound | Activity [5] [%] | Activity [6] | Activity [7] | Activity [11] | Activity [12] [%] | Activity [13] | Activity [16] [%] | Activity [17] |
| --- | --- | --- | --- | --- | --- | --- | --- | --- | --- | --- | --- | --- | --- | --- | --- | --- | --- |
| 900 | 500 | 1100 | 1300 | 2200 | Active | Active | Active | Active | COc1ccc2nc(-c3ccc(N/C=C\C(=O)c4ccc(OC)c(F)c4)cc3)sc2c1 | 88.7 | Active | Active | Active | 40 | Active |  |  |
| 1400 | 600 | 2000 | 2300 | 2900 | Active | Active | Active | Active | COc1ccc2nc(-c3ccc(N/C=C\C(=O)c4ccc(OC)c(F)c4)c(C)c3)sc2c1 | 86.1 | Active | Active | Active |  | Active | 30 |  |

| Compound | IC50 [1] [nM] | IC50 [2] [nM] | IC50 [3] [nM] | IC50 [4] [nM] | IC50 [8] [nM] | inhibition [9] | inhibition [10] | inhibition [14] | inhibition [15] | Activity [5] [%] | Activity [6] | Activity [7] | Activity [11] | Activity [12] [%] | Activity [13] | Activity [16] [%] | Activity [17] |
| --- | --- | --- | --- | --- | --- | --- | --- | --- | --- | --- | --- | --- | --- | --- | --- | --- | --- |
| COC(=O)Nc1nc2cc(C(=O)c3cccs3)ccc2[nH]1 [NOCODAZOLE] | 820 | 840 | 710 | 910 | 1800 |  |  |  |  | 87.5 |  |  |  |  | Active |  | Active |
